Assay [1] has as its system Radical scavenging activity. The assay can be described thus: Antioxidant activity assessed as DPPH radical scavenging activity after 30 mins. Type of assay: functional. Summed up: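 Samples in DMSO were plated in triplicate with 200 µM DPPH in EtOH, 37 °C, 30 min, dark, and absorbance read at 515 nm. Percent scavenging was taken against the DMSO control, with gallic acid as positive control. Screening was at 200 µg/mL final, and actives were retested at 2.5–20 µg/mL. IC50 came from linear regression extrapolation.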
In general terms: DPPH is a stable violet radical that fades when it is reduced.

Assay [2] in a line: Antioxidant activity assessed as authentic peroxynitrite free radical scavenging activity after 5 mins.
A short description of assay [3]: Antioxidant activity assessed as 3-morpholinosydnonimine-derived peroxynitrite free radical scavenging activity after 5 mins.
Assay [4] can be described thus: Antioxidant activity assessed as authentic peroxynitrite free radical scavenging activity […]. Type of assay: functional. Summed up: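 Authentic peroxynitrite (10 µM, in 0.3 N NaOH) oxidizing dihydrorhodamine 123, working solution 5 µM. Buffer was nitrogen-purged 50 mM Na2HPO4, 50 mM NaH2PO4, 90 mM NaCl and 5 mM KCl with 5 mM DTPA. Room temperature, fluorescence at ex 485/em 530 nm; background and final intensities read 5 min after treatment.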

Assay [5] is described as follows: Antioxidant activity assessed as 3-morpholinosydnonimine-derived peroxynitrite free radical scavenging activity […]. Type of assay: functional. Summed up: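 Peroxynitrite was generated from SIN-1 (10 µM) and measured as oxidation of dihydrorhodamine 123, working solution 5 µM. Buffer was nitrogen-purged 50 mM Na2HPO4, 50 mM NaH2PO4, 90 mM NaCl and 5 mM KCl with 5 mM DTPA. Run at room temperature, fluorescence read at ex 485/em 530 nm; background and final intensities taken 5 min after treatment.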

Each structure is given as a SMILES string. A value given as a limit tells only on which side of the number the result lay.

A word on the IC50: it is the concentration that inhibits the measured activity by half.

As for `CO[C@@]1(CO)O[C@H](CO)[C@@H](O)[C@@H]1O`, the IC50 in assay [1], in assay [2] and in assay [3] was above 30 µM in each case.

`COC(=O)C1=CO[C@@H](O[C@@H]2O[C@H](CO)[C@@H](O)[C@H](O)[C@H]2O)[C@@H]2[C@@H](CO)C[C@H](O)[C@H]12`: the IC50 in assay [1], in assay [4] and in assay [5] was above 30 µM in each case.

On to `CO[C@]1(CO)O[C@H](CO)[C@@H](O)[C@@H]1O`, for which the IC50 in assay [1], in assay [2] and in assay [3] was above 30 µM throughout.

In the case of `COC(=O)C1=CO[C@@H](O[C@@H]2O[C@H](CO)[C@@H](O)[C@H](O)[C@H]2O)[C@H]2[C@@H]1[C@@H]1O[C@@H]1[C@@]2(O)CO`, the IC50 in assay [1], in assay [2] and in assay [3] was above 30 µM each time.

Turning to `COC(=O)C1=CO[C@@H](O[C@@H]2O[C@H](CO)[C@@H](O)[C@H](O)[C@H]2O)C2C1[C@@H]1O[C@@H]1[C@]21O[C@H]1O` (single isomer, unassigned; epimer a) [CITRIFOLININ B EPIMER A], the 50% inhibitory concentration (IC50) in assay [1], in assay [2] and in assay [3] was above 30 µM in each case.

In the case of `O=C/C=C/c1ccc2c(c1)O[C@@H](CO)[C@H](c1ccc(O)c(O)c1)O2` [AMERICANIN A], the IC50 in assay [1] is 16.9 µM.

Turning to `CC(=O)OCC1=C[C@@H]2OC(=O)C3=CO[C@@H](O[C@@H]4O[C@H](CO)[C@@H](O)[C@H](O)[C@H]4O)[C@H]1[C@@H]32` [ASPERULOSIDE], the half-maximal inhibitory concentration (IC50) in assay [1], in assay [2] and in assay [3] was above 30 µM throughout.

For `CC(=O)OCC1=C[C@H](O)[C@@H]2C(C(=O)O)=CO[C@@H](O[C@H]3O[C@@H](CO)[C@H](O)[C@@H](O)[C@@H]3O)[C@H]12` [ASPERULOSIDIC ACID], the concentration for half-maximal inhibition (IC50) in assay [1], in assay [2] and in assay [3] was above 30 µM throughout.

Regarding `O=C1O[C@H]2C=C(CO)[C@@H](CO)[C@H]2[C@@H]1CO` [BORRERIAGENIN], the 50% inhibitory concentration (IC50) in assay [1], in assay [2] and in assay [3] was above 30 µM in each case.

With `COC(=O)C1=CO[C@@H](O[C@@H]2O[C@H](CO)[C@@H](O)[C@H](O)[C@H]2O)C2C1[C@@H]1O[C@@H]1[C@]21O[C@@H]1O` (stereo not given in full) [CITRIFOLININ B EPIMER B], the half-maximal inhibitory concentration (IC50) in assay [1], in assay [2] and in assay [3] was above 30 µM throughout.

On to `Nc1ccn([C@@H]2O[C@H](CO)[C@@H](O)[C@H]2O)c(=O)n1` [CYTIDINE], for which the IC50 in assay [1], in assay [2] and in assay [3] was above 30 µM in each case.

As to `O=C1O[C@H]2C=C(CO)[C@H]3[C@H](O[C@@H]4O[C@H](CO)[C@@H](O)[C@H](O)[C@H]4O)OC=C1[C@H]32` [DEACETYLASPERULOSIDE], the IC50 in assay [1], in assay [2] and in assay [3] was above 30 µM in each case.

On to `COC(=O)C1=CO[C@@H](O[C@@H]2O[C@H](CO)[C@@H](O)[C@H](O)[C@H]2O)[C@H]2[C@@H]1C=C[C@@]21C=C(C(=O)c2ccc(O)c(OC)c2)C(=O)O1` [DEHYDROMETHOXYGAERTNEROSIDE], for which the half-inhibitory concentration (IC50) in assay [1], in assay [2] and in assay [3] was above 30 µM throughout.

Take `OC[C@H]1OC(O)[C@H](O)[C@@H](O)[C@@H]1O` (stereo not given in full) [DEXTROSE]: the 50% inhibitory concentration (IC50) in assay [1], in assay [2] and in assay [3] was above 30 µM each time.

With `O=C(O)c1cc(O)c(O)c(O)c1` [GALLIC ACID], the IC50 in assay [1] worked out at 2.7 µM.

With `OC[C@@H](O)[C@@H](O)[C@H](O)[C@H](O)CO` [MANNITOL], the IC50 in assay [1], in assay [2] and in assay [3] was above 30 µM in each case.

For the compound `C[C@@H]1O[C@@H](OC[C@H]2O[C@@H](Oc3c(-c4ccc(O)cc4)oc4cc(O)cc(O)c4c3=O)[C@H](O)[C@@H](O)[C@@H]2O)[C@H](O)[C@H](O)[C@H]1O` [NICOTIFLOROSIDE], the IC50 in assay [1], in assay [2] and in assay [3] was above 30 µM throughout.

Consider `CC[C@H](CC[C@@H](C)[C@H]1CC[C@H]2[C@@H]3CC=C4C[C@@H](O[C@@H]5O[C@H](CO)[C@@H](O)[C@H](O)[C@H]5O)CC[C@]4(C)[C@H]3CC[C@]12C)C(C)C` [SITOGLUSIDE], for which the IC50 in assay [1], in assay [2] and in assay [3] was above 30 µM throughout.

These data come from ChEMBL document CHEMBL1158739, “Chemical constituents of the fruits of Morinda citrifolia (Noni) and their antioxidant activity” (J Nat Prod, 2005).
